Measurements from ChEMBL document CHEMBL1132997, “Bis(phenazine-1-carboxamides): structure-activity relationships for a new class of dual topoisomerase I/II-directed anticancer drugs” (J Med Chem, 2000).

Columns and labels:
Jurkat = experiment: Inhibitory activity against wild-type human Jurkat leukemia cells; type: functional, cell-based
Outline: (§1)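 Growth inhibition in microculture with drug present throughout. Seeding was 4.5 × 10³ P388, 10³ Lewis lung or 3.75 × 10³ wild-type Jurkat cells per well. Exposure was 3 days for P388 and 4 days for the others. IC50 (nM) is the drug concentration reducing cell number to 50% of control cultures. Each value averages at least two independent duplicate determinations; CV 15–22%.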

[1] = test system: Lewis lung carcinoma cell line; experiment: Inhibitory activity against Murine Lewis lung carcinoma cells; type: functional, cell-based; details: Mus musculus; outline: as §1
P388 = experiment: Inhibitory activity against Murine P388 leukemia cells; type: functional, cell-based; details: Mus musculus; outline: as §1
[2] = The average concentration resulting in inhibition of cell growth to 50% whole cell line panel; type: functional
Outline: (§2)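 Tested in the NCI human tumour cell line panel. GI50 (nM) is the drug concentration inhibiting cell growth to 50% of controls. The panel mean ("Mid") is the average GI50 over the whole cell line panel.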

HT-29 = experiment: 50% inhibition of cell growth against HT-29 cell line; type: functional; details: Homo sapiens; outline: as §2
HCT-116 = experiment: 50% inhibition of cell growth against HCT116 cell line; type: functional; details: Homo sapiens; outline: as §2
CAKI-1 = experiment: 50% inhibition of cell growth against CAK1 cell line; type: functional; details: Homo sapiens; outline: as §2
MCF7 = experiment: 50% inhibition of cell growth against MCF-7 cell line; type: functional; details: Homo sapiens; outline: as §2
NCI/ADR-RES = experiment: 50% inhibition of cell growth against NCI/ADRcell line; type: functional; details: Homo sapiens; outline: as §2
SK-OV-3 = experiment: 50% inhibition of cell growth against SKOV-3 cell line; type: functional; details: Homo sapiens; outline: as §2

| Structure (SMILES) | IC50 (Jurkat) | IC50 [1] | IC50 (P388) | GI50 [2] | GI50 (HT-29) | GI50 (HCT-116) | GI50 (CAKI-1) | GI50 (MCF7) | GI50 (NCI/ADR-RES) | GI50 (SK-OV-3) |
| --- | --- | --- | --- | --- | --- | --- | --- | --- | --- | --- |
| CN(CCCNC(=O)c1cccc2nc3ccc4ccccc4c3nc12)CCCNC(=O)c1cccc2nc3ccc4ccccc4c3nc12 | 9 nM | 3.2 nM | 24 nM | – | – | – | – | – | – | – |
| CN(CCCNC(=O)c1cccc2nc3ccc(Cl)cc3nc12)CCCNC(=O)c1cccc2nc3ccc(Cl)cc3nc12 | 42 nM | 44 nM | 97 nM | 70 nM | < 10 nM | < 10 nM | 62 nM | < 10 nM | 240 nM | 1880 nM |
| Cc1ccc2nc3cccc(C(=O)NCCCN(C)CCCNC(=O)c4cccc5nc6ccc(C)cc6nc45)c3nc2c1 | 148 nM | 108 nM | 690 nM | 290 nM | 90 nM | 325 nM | 240 nM | 330 nM | 1570 nM | 11000 nM |
| Cc1ccc2nc3c(C(=O)NCCCN(C)CCCNC(=O)c4cccc5nc6cc(C)ccc6nc45)cccc3nc2c1 | 280 nM | 72 nM | 623 nM | 600 nM | 235 nM | 455 nM | 430 nM | 550 nM | 2660 nM | 5840 nM |
| Cc1ccc(Cl)c2nc3cccc(C(=O)NCCCN(C)CCCNC(=O)c4cccc5nc6c(Cl)ccc(C)c6nc45)c3nc12 | 9.8 nM | 5.2 nM | 29 nM | 50 nM | 40 nM | < 10 nM | < 10 nM | < 10 nM | 50 nM | 2030 nM |
| CN(CCCNC(=O)c1cccc2nc3ccccc3nc12)CCCNC(=O)c1cccc2nc3ccccc3nc12 | 173 nM | 107 nM | 520 nM | 210 nM | 44 nM | 16 nM | 225 nM | 120 nM | 1050 nM | 850 nM |
| Cc1ccc(C)c2nc3c(C(=O)NCCCN(C)CCCNC(=O)c4cccc5nc6c(C)ccc(C)c6nc45)cccc3nc12 | 21 nM | 5.3 nM | 26 nM | 34 nM | < 10 nM | < 10 nM | < 10 nM | < 10 nM | 35 nM | 74 nM |
| Cc1cccc2nc3c(C(=O)NCCCN(C)CCCNC(=O)c4cccc5nc6c(C)cccc6nc45)cccc3nc12 | 172 nM | 46 nM | 584 nM | 740 nM | 270 nM | 63 nM | 370 nM | 480 nM | 920 nM | 12000 nM |
| Cc1ccc(C(=O)NCCCN(C)CCCNC(=O)c2ccc(C)c3nc4ccccc4nc23)c2nc3ccccc3nc12 | 102 nM | 26 nM | 375 nM | – | – | – | – | – | – | – |
| CN(CCCNC(=O)c1c(Cl)ccc2nc3ccccc3nc12)CCCNC(=O)c1c(Cl)ccc2nc3ccccc3nc12 | 2370 nM | 8370 nM | 12000 nM | 5750 nM | 135 nM | 285 nM | 34000 nM | 4070 nM | > 100000 nM | 88000 nM |
| Cc1cc(C(=O)NCCCN(C)CCCNC(=O)c2cc(C)cc3nc4ccccc4nc23)c2nc3ccccc3nc2c1 | 208 nM | 48 nM | 472 nM | 725 nM | 130 nM | 470 nM | 170 nM | 310 nM | 5730 nM | 12000 nM |
| CN(CCCNC(=O)c1cccc2nc3cccc(N(C)C)c3nc12)CCCNC(=O)c1cccc2nc3cccc(N(C)C)c3nc12 | 695 nM | 310 nM | 2280 nM | 2510 nM | 530 nM | 430 nM | 2910 nM | 1820 nM | 11000 nM | 10000 nM |
| CN(CCCNC(=O)c1cccc2nc3cc(Cl)ccc3nc12)CCCNC(=O)c1cccc2nc3cc(Cl)ccc3nc12 | 249 nM | 83 nM | 2960 nM | 560 nM | 80 nM | 35 nM | 530 nM | 330 nM | 1140 nM | 1960 nM |
| CN(CCCNC(=O)c1cccc2nc3cccc(Oc4ccccc4)c3nc12)CCCNC(=O)c1cccc2nc3cccc(Oc4ccccc4)c3nc12 | 1250 nM | 1310 nM | 3450 nM | 3160 nM | 1790 nM | 1770 nM | 5360 nM | 3480 nM | 1630 nM | 11000 nM |
| COc1ccc2nc3cccc(C(=O)NCCCN(C)CCCNC(=O)c4cccc5nc6ccc(OC)cc6nc45)c3nc2c1 | 30 nM | 24 nM | 75 nM | 72 nM | < 10 nM | < 10 nM | 82 nM | < 10 nM | 1210 nM | 800 nM |
| CN(CCCNC(=O)c1cccc2nc3cccc(F)c3nc12)CCCNC(=O)c1cccc2nc3cccc(F)c3nc12 | 177 nM | 120 nM | 294 nM | 1320 nM | 400 nM | 225 nM | 1730 nM | 460 nM | 7450 nM | 14000 nM |
| CN(CCCNC(=O)c1cccc2nc3cccc(Cl)c3nc12)CCCNC(=O)c1cccc2nc3cccc(Cl)c3nc12 | 14 nM | 8.8 nM | 39 nM | 93 nM | 70 nM | < 10 nM | 15 nM | 35 nM | 350 nM | 790 nM |
| CN(CCCNC(=O)c1cc(Cl)cc2nc3ccccc3nc12)CCCNC(=O)c1cc(Cl)cc2nc3ccccc3nc12 | 74 nM | 12 nM | 204 nM | 180 nM | < 10 nM | 18 nM | 1170 nM | 110 nM | 125 nM | 1460 nM |
| CN(CCCNC(=O)c1cccc2nc3c(ccc4ccccc43)nc12)CCCNC(=O)c1cccc2nc3c(ccc4ccccc43)nc12 | 290 nM | 410 nM | 450 nM | – | – | – | – | – | – | – |
| CN(CCCNC(=O)c1cccc2nc3c(Cl)cccc3nc12)CCCNC(=O)c1cccc2nc3c(Cl)cccc3nc12 | 209 nM | 151 nM | 7740 nM | – | – | – | – | – | – | – |
| Cc1cccc2nc3cccc(C(=O)NCCCN(C)CCCNC(=O)c4cccc5nc6cccc(C)c6nc45)c3nc12 | 5.7 nM | 1.6 nM | 15 nM | 20 nM | < 10 nM | < 10 nM | < 10 nM | < 10 nM | 19 nM | 220 nM |
